Xi reactivation – reactivates the inactive X chromosome in mouse fibroblasts | AID 743238 | XiGFP mouse fibroblasts, % GFP-positive cells imaging, 3 d; cells co-treated with 5-aza-dC sensitizer; scaled so ellipticine positive control = 100% | activation, % at 7.58 µM | 0.055% of 360,000 active;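 active means mean normalized replicate activation at least 10% and every replicate at or above 10%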
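System: 68-5-11 XiGFP fibroblast line; Timing: 3 days compound exposure; Compound dosing: one concentration, pinned; Benchmarks: positive control ellipticine, 6 µM final; Buffer or medium: DMEM containing 5-aza-dC.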
Rpn11 block – Rpn11 (human) deubiquitinase inhibition. 0.59% of 360,000 active. inhibition, % at 20 µM. O00487. human 26S proteasome, Ub4-pepOG fluorescence polarization; 20S core pre-blocked with epoxomicin;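 active means inhibition at 20 µM, scaled to each plate's controls, above about 33%, limit read from the data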
TPT1 inhibitor – blocks Candida albicans tRNA 2'-phosphotransferase | 0.81% of 300,000 active | AID 1962 | recombinant caTPT1, FP RNA substrate dephosphorylation | inhibition, % at 5 µM;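 active means inhibition above the mean of all tested compounds plus 3 SD, set per screening campaign, cut at about 24% in these data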
HNF4A DNA FP – change in binding of human HNF4 alpha to DNA. P41235. HNF4a-FITC DNA binding, fluorescence polarization, 1 h. activity change, % at 10 µM. 0.3% of 360,000 active. AID 1224865; in the data active means activity change above about 30%, passing the limit was not always enough
CSN inh – CSN deneddylation inhibition | AID 651999 | 0.38% of 360,000 active | inhibition, % at 12.5 µM | Q92905 | Purified CSN, SCF-Nedd8-OG deneddylation, fluorescence polarization;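 active means pattern-corrected inhibition above about 35%, with an unprinted fluorescence ratio check between 0.5 and 1.5, limit read from the data, passing the limit was not always enough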
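test system = HEK293T-derived human Csn5 enzyme | amount = 0.24 nM Csn5 enzyme, final concentration | medium = Tris/NaCl/DTT buffer, pH 7.5 | schedule = 90 min reaction at room temperature | signal = FP | evaluation = inhibition of Csn5 cleavage, % | compound dosing = single dose of 12.5 µM compound with 0.25% DMSO | probe or stimulus = 10 nM SCFSkp2-Nedd8OG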
aDG glyco up – increases alpha dystroglycan glycosylation; Pro5-aDG cells, alpha-DG glycosylation AlphaScreen (IIH6); 0% Pro5, 100% B10-LARGE cell signal; activation, % at 10 µM; 0.22% of 360,000 active; AID 624168;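 active means activation of at least 8% versus controls, or a plate z-score of at least 8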;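 further: Pro5 are CHO cells carrying HIG-tagged alpha-DG that lacks glycosylation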
Rpn11 confirm – Rpn11 inhibition confirmation, single concentration; shares compounds with Rpn11 block; purified human 26S proteasome, Ub4-pepOG fluorescence polarization; proteasome pretreated with epoxomicin; inhibition, % at 20 µM; 29% of 1,900 active; AID 602318
MMP-2 counter – MMP-2 (human) inhibition counter-screen. shares compounds with Rpn11 block. 4% of 1,900 active. recombinant MMP-2, FRET peptide cleavage fluorescence. inhibition, % at 20 µM. AID 602330;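 further: human MMP-2 activated beforehand with APMA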
Target sequence (P08253 whole entry, looked up): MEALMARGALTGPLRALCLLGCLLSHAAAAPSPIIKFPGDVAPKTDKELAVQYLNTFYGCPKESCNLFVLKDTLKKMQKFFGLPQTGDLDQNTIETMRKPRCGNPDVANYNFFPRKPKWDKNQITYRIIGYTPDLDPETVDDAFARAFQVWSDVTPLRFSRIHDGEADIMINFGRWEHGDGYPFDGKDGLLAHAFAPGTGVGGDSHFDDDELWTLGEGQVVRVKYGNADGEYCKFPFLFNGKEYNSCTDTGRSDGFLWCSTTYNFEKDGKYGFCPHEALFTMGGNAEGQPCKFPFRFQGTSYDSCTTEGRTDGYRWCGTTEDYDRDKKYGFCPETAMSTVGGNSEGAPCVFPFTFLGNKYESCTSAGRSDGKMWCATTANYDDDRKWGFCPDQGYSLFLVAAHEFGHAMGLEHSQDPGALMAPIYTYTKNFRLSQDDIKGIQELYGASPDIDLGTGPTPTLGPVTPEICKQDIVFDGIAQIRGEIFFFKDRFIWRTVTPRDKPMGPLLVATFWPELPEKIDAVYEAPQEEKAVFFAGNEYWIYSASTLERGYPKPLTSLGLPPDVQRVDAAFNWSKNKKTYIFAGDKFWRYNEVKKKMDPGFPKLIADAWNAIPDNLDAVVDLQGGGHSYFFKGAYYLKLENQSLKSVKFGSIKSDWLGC
Thrombin FP – blocks bovine thrombin, flagging nonselective RPN11 hits | shares compounds with Rpn11 block | bovine thrombin cleavage of Ub4-pepOG, fluorescence polarization | inhibition, % at 20 µM | 13% of 1,900 active;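 active means mean inhibition at least 40% at 20 µM, or signal 3 deviations below plate average, so some actives read negative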
A number is an active result; – = inactive; ? = inconclusive; · = no result shown; ! = repeats disagree. An excerpt weighted towards active compounds, which were near 1.3% of everything screened. Unless noted, no stated cut-off is given here; in the data, active means inhibition above about 40%; inactive means the rest.

SMILES	Xi reactivation	Rpn11 block	TPT1 inhibitor	HNF4A DNA FP	CSN inh	aDG glyco up	Rpn11 confirm	MMP-2 counter	Thrombin FP
CC(OC(=O)c1cccs1)C(=O)NCc1cccs1 (stereo unspecified)	·	–	–	–	–	–	·	·	·
CCC(=O)N1[C@@H](CO)[C@@H](c2ccccc2)C12CN(C(=O)c1ccc(F)cc1)C2	–	·	·	·	·	·	·	·	·
O=C(/C=C/c1ccc([N+](=O)[O-])cc1)c1ccccc(=O)c1O	–	42	·	–	–	–	–	–	–
COc1ccc(-n2nc3c(N4CCC(C(=O)NCCc5ccco5)CC4)nnc(C)c3c2C)cc1	–	–	–	–	–	–	·	·	·
COc1ccc(CN(C)C[C@@H]2Oc3c(NC(=O)c4cc(C)nn4C)cccc3C(=O)N([C@H](C)CO)C[C@H]2C)cc1	–	·	·	·	·	·	·	·	·
COc1ccc2c(-c3cc4ccc(OCc5ccc(F)cc5)cc4oc3=O)cc(=O)oc2c1	–	78	–	–	–	–	–	–	–
CO[C@H]1CN(C)C(=O)c2ccc(NC(=O)C3CC3)cc2OC[C@@H](C)N(C(=O)c2ccccc2)C[C@@H]1C	–	·	·	·	·	·	·	·	·
O=C(C[C@@H]1CC[C@H]2[C@@H](COC[C@@H](O)CN2Cc2ccncc2)O1)NCC1CC1	–	·	·	·	·	·	·	·	·
C#CCn1c(=NC(=O)c2cccs2)sc2cccc(OC)c21	–	68	–	–	–	–	50	–	–
C[C@@H]1CN([C@H](C)CO)C(=O)Cc2cc(NS(C)(=O)=O)ccc2O[C@H]1CN(C)S(=O)(=O)c1ccc(Cl)cc1	–	·	·	·	·	·	·	·	·
COc1cc(N=Nc2ccccc2C(=O)O)ccc1O	–	–	–	–	–	–	·	·	·
CCc1ccc(C2c3[nH]c4ccccc4c3CCN2C(=O)CNC(N)=O)cc1 (stereo unspecified)	–	–	–	–	–	–	·	·	·
CCNC(=S)NNC(=O)c1cccc(Br)c1	·	28.3	–	–	–	–	–	–	–
COc1ccccc1C(=O)N/C(N)=N/c1nc2ccccc2o1	·	59.3	–	–	–	–	51.0	–	–
CCn1c(O)c(/C=N/N=C2CCCC2)c2ccc(C3=NNC(=O)CC3)cc21	·	40	–	–	–	–	–	–	–
Nc1ncnc(Sc2ccc(Cl)cc2)c1[N+](=O)[O-]	–	44	–	–	–	–	–	–	–
CCC(CO)Oc1cc(NC(=O)c2ccc(N)cc2)c2ncn(C(C)C)c2c1 (stereo unspecified)	–	43.2	·	–	–	–	44.4	–	–
Cc1ccc(C(=O)Nc2nnc(CC(=O)N/N=C/c3ccc(O)c(O)c3)s2)cc1	–	·	–	–	–	–	·	·	·
COc1ccc2nc(/C(C#N)=C\c3ccc(C(=O)O)cc3)[nH]c2c1	–	43.0	–	–	–	–	–	–	–
S=c1[nH]nc(-c2cc(-c3ccccc3)n[nH]2)n1/N=C/c1c(Cl)cccc1Cl	–	47	–	–	46	–	87	45	52
COc1ccc(C#Cc2cnc3c(c2)C(=O)N([C@H](C)CO)C[C@H](C)[C@H](CN(C)S(=O)(=O)c2cccs2)O3)cc1OC	–	·	·	·	·	·	·	·	·
CC1(C(=O)NC2CCCC2)CCC(=O)N1C1CCN(Cc2ccccc2)CC1 (stereo unspecified)	–	–	·	–	–	–	·	·	·
Cc1cc(C)c2cc3c(N)c(C(=O)Nc4c(C)[nH]c(=O)[nH]c4=O)sc3nc2c1	?	46.0	47.8	–	–	–	121.7	–	–
Cc1ccc(/C=c2\sc3nc(-c4ccccc4Br)nn3c2=O)o1	·	43.2	–	–	50.1	–	–	–	–
COc1ccccc1-c1ccc2c(c1)[C@H]1[C@H](CCN1C(=O)C1CCOCC1)[C@H](CO)N2	–	·	·	·	·	·	·	·	·
SMILES	Xi reactivation	Rpn11 block	TPT1 inhibitor	HNF4A DNA FP	CSN inh	aDG glyco up	Rpn11 confirm	MMP-2 counter	Thrombin FP
COc1cc(/C=C2\SC(=O)N(CCNC(=O)c3sc4cc(F)ccc4c3Cl)C2=O)cc(OC)c1OC	–	43	–	–	–	–	–	–	–
COC(=O)c1sccc1NC(=O)c1ccncc1	·	48	–	–	–	–	–	–	–
C=CCOC(=O)C1=C(C)Nc2nnnn2C1c1cccc(OC)c1OC (stereo unspecified)	·	–	–	–	–	–	·	·	·
CCc1ccc(CNC(=O)C2CCCN(c3nnc(C)c4c(C)n(-c5ccccc5)nc34)C2)cc1 (stereo unspecified)	–	60	–	–	–	–	–	–	–
CCC(=O)Nc1c(C#N)c2nc3ccccc3nc2n1-c1ccccc1C	·	–	–	–	–	–	·	·	·
C[C@@H]1CCCCO[C@@H](CN(C)CC2CC2)[C@H](C)CN([C@@H](C)CO)C(=O)c2cc(NS(C)(=O)=O)ccc2O1	–	·	·	·	·	·	·	·	·
COc1ccc(-n2c(N)c(C(=O)Nc3c(C)n(C)n(-c4ccccc4)c3=O)c3nc4ccccc4nc32)cc1	–	88.0	–	–	–	–	–	–	–
